Data set [1] relates to HeLa. The data set is described as follows: Cytotoxicity against human HeLa cells assessed as cell death at 200 uM by […]. It is filed as cell-based. In a few lines: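 HeLa cells were grown in DMEM with 5% FBS and 1% penicillin–streptomycin. 100 μl of 5000 cells/ml was seeded and held 24 h at 37 °C, 5% CO2. Compound at 200 μM, with rotenone control, was added for 24 h. WST-8/1-methoxy PMS was added for 2 h, and absorbance read at 450 nm against 630 nm. Result reported as cell death ratio.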
(Formazan colour is commonly taken as a measure of viable cells.)

In data set [2] the target is Cathepsin B (Bos taurus) (UniProt P07688). The experiment in a line: Inhibition of bovine spleen cathepsin B using Z-Arg-Arg-MCA as substrate at 1 mM incubated for 10 mins. In a few lines: (§1)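 10 mU enzyme preincubated 10 min at 40 °C in 50 mM MES pH 6.0 with 2 mM DTT and 0.1% Brij-35. Z-Arg-Arg-MCA and inhibitor in DMSO were then added and incubated 10 min at 40 °C. Reaction stopped with sodium monochloroacetate/acetate buffer, pH 4.3. Screening was at 1.0 mM inhibitor; IC50 runs used 1 nM to 1 mM.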

Data set [3] addresses Cathepsin B (Bos taurus, UniProt P07688). The data set is described as follows: Inhibition of bovine spleen cathepsin B using Z-Arg-Arg-MCA as substrate incubated for 10 mins. An outline of the steps: as §1
For data set [4], the target named is Cathepsin B (Bos taurus) (UniProt P07688). The experiment in a line: Competitive inhibition of bovine spleen cathepsin B using Z-Arg-Arg-MCA as substrate incubated for 10 mins by Lineweaver-Burk plot.

Structures are written as SMILES. pIC50: −log10 of the molar value. Activity calls are given as the source filed them. The rule behind the calls is not given here.

This passage reports Activity, inhibition and IC50 results from ChEMBL document CHEMBL3763015 (Bioorg Med Chem, 2016).

Broadly, the inhibition is the percentage by which the read-out fell short of the control. Turning to `O=C(/C=C/c1ccc(OC(=O)c2ccccc2)cc1)N[C@@H](COC(=O)c1ccccc1)C(=O)NC1CCCCC1`, in data set [1], the Activity was < 20%. For the same compound, in data set [2], the inhibition was found to be 35%.
`O=C(/C=C/c1ccccc1)N[C@@H](COC(=O)CCc1ccccc1)C(=O)NC1CCCCC1` yielded an inhibition in data set [2] of 82%.
With `COc1ccc(/C=C/C(=O)N[C@@H](COC(=O)c2ccccc2)C(=O)NC2CCCCC2)cc1OC`, in data set [2], the inhibition was 88%.
The pIC50 is the IC50 on a negative log10 scale, so that one unit is a factor of ten. A lower pIC50 goes with a large IC50. In data set [3], `COc1ccccc1/C=C/C(=O)N[C@@H](COC(=O)c1ccccc1)C(=O)NC1CCCCC1` showed a pIC50 of 3.77. The inhibition in data set [2] is 67%. The inhibition entry in data set [4] was “Active”.
Consider `O=C(/C=C/c1ccc(OC(=O)c2ccccc2)cc1)N[C@H](COC(=O)c1ccccc1)C(=O)NC1CCCCC1`, for which the inhibition in data set [2] turned out to be 19%.
As to `COc1cc(/C=C/C(=O)N[C@@H](COC(=O)c2ccccc2)C(=O)NC2CCCCC2)cc(OC)c1OC`, the Activity in data set [1] was < 20%. In addition, in data set [2], the inhibition stood at 21%.
The like results for `COc1cccc(/C=C/C(=O)N[C@@H](COC(=O)c2ccccc2)C(=O)NC2CCCCC2)c1` were, in that order, < 20% and 36%.
In data set [2], `COc1cc(/C=C/C(=O)N[C@H](COC(=O)c2ccccc2)C(=O)NC2CCCCC2)cc(OC)c1` registered an inhibition of 22%.
With `O=C(/C=C/c1ccccc1)N[C@@H](COC(=O)c1ccccc1)C(=O)NC1CCCCC1`, in data set [1], the Activity is reported as < 20%. The compound further gave an inhibition in data set [2] of 34%.
For the compound `O=C(/C=C/c1ccccc1)N[C@H](COC(=O)c1ccccc1)C(=O)NC1CCCCC1`, the inhibition entry in data set [2] is “inactive”.
Consider `COc1cccc(/C=C/C(=O)N[C@H](COC(=O)c2ccccc2)C(=O)NC2CCCCC2)c1`, for which the inhibition in data set [2] stood at 44%.
Consider `COc1cc(/C=C/C(=O)N[C@H](COC(=O)c2ccccc2)C(=O)NC2CCCCC2)cc(OC)c1OC`, for which, in data set [3], the pIC50 is 3.30. The compound further returned an inhibition in data set [2] of 70%.
Take `COc1cc(/C=C/C(=O)N[C@@H](COC(=O)c2ccccc2)C(=O)NC2CCCCC2)cc(OC)c1`: the Activity in data set [1] is given as < 20%. In addition, in data set [2], the inhibition entry was “inactive”.
